We go through 14 molecules from PubChem BioAssay.

Assay [1] in a line: Her2 expression decrease, cell viability multiplex – SKBR3 breast tumor cells, AlphaScreen, ATP viability, primary screen (AID 461).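 For Her2 level: lower value means less Her2 protein in the cells.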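 For viability: percent of carrier control wells set as 100% viability.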 The conditions noted are these: SKBR3 Her2 protein level, 18-24 h, measured here: SKBR3 viability, ATP luminescence, at 10 µM. On the technique in general: Alpha assays give light when donor and acceptor beads are brought close together.
The target of assay [2] is Receptor tyrosine-protein kinase erbB-2 (Homo sapiens) (UniProt P04626). The description is as above. As to conditions: 18-24 h, at 10 µM, stronger effect = lower value.
Assay [3] in a line: reduced viability of SK-BR-3 breast cancer cells – cell-based, 24 h, human, pilot screen (AID 572;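 active = viability at or below 10% of carrier control in both of two separate runs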;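 note: compound exposure lasted between 18 and 24 h rather than exactly 24 h; 100% = carrier-treated control wells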). As to conditions: SK-BR-3 viability, CellTiter-Glo luminescence, at 10 µM, stronger effect = lower value. A general note: ATP-based viability assays read luminescence as a measure of living cells.
Assay [4] in a line: HUVEC growth inhibition – cell-based, human, primary screen (AID 575;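 active = viability at or below 30% in both replicate assays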;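 note: 100% = median of untreated cell wells with 0.1% DMSO on each plate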). The conditions noted are these: HUVEC proliferation, CellTiter-Glo luminescence, 72 h; at 10 µM; stronger effect = lower value. The essentials: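 Material: primary human umbilical vein endothelial cells / Schedule: 72 h exposure, 37 °C, 5% CO2, 30 min RT equilibration / Signal: ATP-based CellTiter-Glo luminescent read / Read-out basis: percent of median DMSO-control luminescence / Control set: 32 DMSO-only cell-control wells (high), 32 MePR drug-control wells (low) per plate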

Assay [5] is described as follows: H69AR cell proliferation blockers – human, duplicate replicates, primary screen (AID 580;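 active = viability at or under a set limit in both replicates, limit being median viability minus 3 SD, cut at about 48% in these data, passing the limit was not always enough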;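 note: 100% = mean luminescence of untreated wells and 0% = no signal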). As to conditions: H69AR lung tumor cells viability, ATP luminescence, 72 h; at 10 µM; stronger effect = lower value.
A short description of assay [6]: MRP1 drug-resistance reversers in H69AR cells – cell-based, doxorubicin co-treatment, pilot screen (AID 601;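 active = viability loss from added drug above about 55%, and viability with drug at most 40%, in both replicates, limit read from the data, passing the limit was not always enough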). The conditions noted are these: CellTiter-Glo, 72 h, at 10 µM; for differential viability (reversal): stronger effect = higher value.
Assay [7] can be described thus: yeast transport mutant growth inhibition pilot in 384-well plates, post-Golgi transport modulator project (AID 636; in the data active = inhibition above about 31%). The conditions noted are these: absorbance 615 nm, about 18 h, stronger effect = higher value.
The nature of assay [8]: growth suppression of yeast trafficking mutant, preliminary HTS, modulators of trafficking downstream of Golgi apparatus project, 1536-format plate, OD 615 nm (AID 637; in the data active = inhibition above about 30%). As to conditions: yeast transport mutant growth, absorbance 615 nm, 18 h; stronger effect = higher value.
[9] abbreviates: H69AR cells + 2 uM doxorubicin, measured here: viability with 2 uM doxorubicin, stronger effect = lower value.
Where [10] appears, read: H69AR cells, compound alone cytotoxicity.

The source made the active and inactive calls.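 Rule for the calls, unless noted: active = Her2 level under about 52% in both replicate screens, with viability over 70% of control (limit read from the data); inconclusive = Her2 under the limit in one screen only, or viability under 70%; inactive = Her2 level above the set limit.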

Sequence of Receptor tyrosine-protein kinase erbB-2 (Homo sapiens) (P04626 whole entry, looked up): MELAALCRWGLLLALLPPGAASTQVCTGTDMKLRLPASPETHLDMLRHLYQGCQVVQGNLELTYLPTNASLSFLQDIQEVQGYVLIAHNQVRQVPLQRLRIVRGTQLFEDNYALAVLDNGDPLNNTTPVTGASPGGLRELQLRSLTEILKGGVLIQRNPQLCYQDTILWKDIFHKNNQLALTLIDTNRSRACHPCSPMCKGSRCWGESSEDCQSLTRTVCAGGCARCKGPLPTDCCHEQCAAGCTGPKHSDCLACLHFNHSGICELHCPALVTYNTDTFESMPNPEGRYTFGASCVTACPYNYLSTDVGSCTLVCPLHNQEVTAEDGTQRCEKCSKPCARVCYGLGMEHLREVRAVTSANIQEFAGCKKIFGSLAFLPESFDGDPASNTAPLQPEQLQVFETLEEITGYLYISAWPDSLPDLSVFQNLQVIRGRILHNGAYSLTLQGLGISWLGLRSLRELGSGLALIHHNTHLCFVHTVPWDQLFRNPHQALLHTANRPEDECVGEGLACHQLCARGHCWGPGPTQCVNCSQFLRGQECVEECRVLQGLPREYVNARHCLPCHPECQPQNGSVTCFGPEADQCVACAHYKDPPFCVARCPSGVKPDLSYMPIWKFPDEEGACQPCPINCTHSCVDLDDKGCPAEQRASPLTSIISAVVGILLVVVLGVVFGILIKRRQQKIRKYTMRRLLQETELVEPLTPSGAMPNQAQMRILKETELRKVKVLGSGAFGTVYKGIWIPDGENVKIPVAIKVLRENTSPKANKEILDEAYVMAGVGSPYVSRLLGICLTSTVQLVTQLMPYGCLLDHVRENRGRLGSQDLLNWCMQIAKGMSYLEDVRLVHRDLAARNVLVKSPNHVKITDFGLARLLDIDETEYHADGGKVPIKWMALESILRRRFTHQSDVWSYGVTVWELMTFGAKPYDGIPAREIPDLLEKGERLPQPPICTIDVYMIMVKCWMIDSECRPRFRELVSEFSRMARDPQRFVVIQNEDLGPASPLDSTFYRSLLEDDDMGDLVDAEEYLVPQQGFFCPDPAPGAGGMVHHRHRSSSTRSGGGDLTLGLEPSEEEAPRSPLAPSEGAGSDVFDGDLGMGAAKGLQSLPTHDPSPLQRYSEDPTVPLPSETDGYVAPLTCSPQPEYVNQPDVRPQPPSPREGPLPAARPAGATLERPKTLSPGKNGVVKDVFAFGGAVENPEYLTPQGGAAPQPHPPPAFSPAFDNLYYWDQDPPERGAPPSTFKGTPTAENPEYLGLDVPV

For `COCCCNC(=O)C(Cc1ccccc1)NS(=O)(=O)c1ccc2c(c1)c(=O)n(C)c(=O)n2C` (stereo not given), the viability (usually a read-out of living cells in per cent, often relative to untreated cells) in assay [1] is 101%; in assay [3], 101% (inactive); in assay [4], 96.8% (inactive); in assay [5], 89.2% (inactive); in assay [6] (setting [9]), 85.9%; in assay [6] (setting [10]), 89.2%. Further, the Her2 level in assay [2] is 95.5% (inactive). In addition, in assay [6] (H69AR cells + 2 uM doxorubicin), the differential viability (reversal) is 3.26% (inactive). In addition, the inhibition (as a rule, the change of the read-out against control, counted positive when it falls) in assay [7] is -2.63% (inactive); in assay [8], -3.97% (inactive).

Turning to `CCNC(=O)C1CC(=O)N(Cc2ccc3c(c2)OCO3)C(=Nc2ccc(F)cc2)S1` (stereo not given), the viability in assay [1] was 124%; in assay [3], 124% (inactive); in assay [4], 85.6% (inactive); in assay [5], 82.6% (inactive); in assay [6] (setting [9]), 87.8%; in assay [6] (setting [10]), 82.6%. Also, the Her2 level in assay [2] is 112% (inactive). Also, in assay [6] (H69AR cells + 2 uM doxorubicin), the differential viability (reversal) is -5.16% (inactive). The inhibition is -6.58% (inactive) in assay [7] and -6.98% (inactive) in assay [8].

Turning to `CCCCSc1nc2c(cnn2-c2ccc(Cl)cc2)c(=O)[nH]1`, the viability in assay [1] was 93%; in assay [3], 93% (inactive); in assay [4], 85.5% (inactive); in assay [5], 75.1% (inactive); in assay [6] (setting [9]), 72.1%; in assay [6] (setting [10]), 75.1%. The Her2 level in assay [2] is 83.5% (inactive). The differential viability (reversal) in assay [6] (H69AR cells + 2 uM doxorubicin) is 2.96% (inactive). The inhibition in assay [7] was -4.93% (inactive); in assay [8], 7.38% (inactive).

For `Cn1c(-n2c(-c3ccco3)nc3ccccc3c2=O)nc2ccccc21`, the viability in assay [1] was 83%; in assay [3], 83% (inactive); in assay [4], 89.9% (inactive); in assay [5], 90.3% (inactive); in assay [6] (setting [9]) it was 85%; in assay [6] (setting [10]), 90.3%. Further, the Her2 level in assay [2] is 98% (inactive). Besides, in assay [6] (H69AR cells + 2 uM doxorubicin), the differential viability (reversal) was 5.28% (inactive). Further, the inhibition was -1.47% (inactive) in assay [7] and 6.56% (inactive) in assay [8].

Take `O=S(=O)(Nc1nc2ccccc2nc1NCc1ccco1)c1ccc(Cl)cc1`: the viability in assay [1] was 94%; in assay [3] it was 94% (inactive); in assay [4] it was 69.6% (inactive); in assay [5], 65.3% (inactive); in assay [6] (setting [9]), 69.8%; in assay [6] (setting [10]), 65.3%. In assay [2], the Her2 level is 103% (inactive). For the same molecule, the differential viability (reversal) in assay [6] (H69AR cells + 2 uM doxorubicin) was -4.42% (inactive). Moreover, the inhibition in assay [7] is -4.42% (inactive); in assay [8] it was 4.83% (inactive).

Regarding `CN(C)S(=O)(=O)c1ccc(Oc2ccc(S(=O)(=O)N(C)C)cc2)cc1`, the viability is 80.5% in assay [1]; 80.5% (inactive) in assay [3]; 54.4% (inactive) in assay [4]; 93.8% (inactive) in assay [5]; 94.6% in assay [6] (setting [9]); 93.8% in assay [6] (setting [10]). For the same molecule, the Her2 level in assay [2] is 96.5% (inactive). Besides, the differential viability (reversal) in assay [6] (H69AR cells + 2 uM doxorubicin) was -0.755% (inactive). In addition, the values for the inhibition in assay [7] and in assay [8] were -2.4% (inactive) and -7.14% (inactive), respectively.

Take `CC(=O)Nc1ccc(S(=O)(=O)Nc2nc3ccccc3nc2N2CCCC2)cc1`: the viability is 99.5% in assay [1]; 99.5% (inactive) in assay [3]; 93.7% (inactive) in assay [4]; 92.3% (inactive) in assay [5]; 100% in assay [6] (setting [9]); 92.3% in assay [6] (setting [10]). Besides, in assay [2], the Her2 level was 98% (inactive). For the same molecule, the differential viability (reversal) in assay [6] (H69AR cells + 2 uM doxorubicin) was -8.08% (inactive). Also, the inhibition was -7.87% (inactive) in assay [7] and 3.61% (inactive) in assay [8].

Regarding `O=C(Nc1ccc(N2CCN(Cc3ccccc3Cl)CC2)cc1)c1cccnc1`, the viability in assay [1] was 91%; in assay [3], 91% (inactive); in assay [4], 117% (inactive); in assay [5], 103% (inactive); in assay [6] (setting [9]) it was 98%; in assay [6] (setting [10]) it was 103%. Also, the Her2 level in assay [2] is 108% (inactive). The differential viability (reversal) in assay [6] (H69AR cells + 2 uM doxorubicin) is 5.44% (inactive). The inhibition is 2.16% (inactive) in assay [7] and 0.82% (inactive) in assay [8].

With `CCOc1ccccc1C(=O)NC(C)c1ccc2c(c1)OCO2` (stereo not given), the viability in assay [1] is 104%; in assay [3], 104% (inactive); in assay [4] it was 67.6% (inactive); in assay [5], 23.5% (active); in assay [6] (setting [9]) it was 80%; in assay [6] (setting [10]), 23.5%. In assay [2], the Her2 level was 99% (inactive). For the same molecule, in assay [6] (H69AR cells + 2 uM doxorubicin), the differential viability (reversal) is -56.4% (inactive). For the same molecule, the results for the inhibition in assay [7] and in assay [8] were -6.89% (inactive) and -4.26% (inactive), respectively.

On to `CC(C)Cn1c(N)c(C(=O)COC(=O)c2ccc3c(c2)OCCO3)c(=O)n(C)c1=O`, for which the viability in assay [1] is 87%; in assay [3], 87% (inactive); in assay [4], 71.3% (inactive); in assay [5], 91.8% (inactive); in assay [6] (setting [9]) it was 98.6%; in assay [6] (setting [10]), 91.8%. Also, the Her2 level in assay [2] is 102% (inactive). The differential viability (reversal) in assay [6] (H69AR cells + 2 uM doxorubicin) is -6.76% (inactive). Besides, the results for the inhibition in assay [7] and in assay [8] were -4.46% (inactive) and 0.16% (inactive), respectively.

Turning to `CCOc1cccc(C(=O)N(Cc2ccc(F)cc2)C2CCS(=O)(=O)C2)c1` (stereo not given), the viability was 97% in assay [1]; 97% (inactive) in assay [3]; 100% (inactive) in assay [4]; 86.3% (inactive) in assay [5]; 89.9% in assay [6] (setting [9]); 86.3% in assay [6] (setting [10]). In assay [2], the Her2 level was 98% (inactive). Further, the differential viability (reversal) in assay [6] (H69AR cells + 2 uM doxorubicin) was -3.54% (inactive). The inhibition was -1.82% (inactive) in assay [7] and -2.33% (inactive) in assay [8].

As to `COC(=O)CCC(=O)Nc1cccc(Br)c1`, the viability in assay [1] was 128%; in assay [3], 128% (inactive); in assay [4] it was 110% (inactive); in assay [5] it was 101% (inactive); in assay [6] (setting [9]) it was 100%; in assay [6] (setting [10]), 101%. Also, in assay [2], the Her2 level was 85% (inactive). Moreover, the differential viability (reversal) in assay [6] (H69AR cells + 2 uM doxorubicin) is 0.985% (inactive). The inhibition in assay [7] was -9.32% (inactive); in assay [8] it was -3.65% (inactive).

Regarding `Cc1cccc(N2CN=c3s/c(=C\c4ccncc4)c(=O)n3C2)c1`, the viability is 86.5% in assay [1]; 86.5% (inactive) in assay [3]; 77.4% (inactive) in assay [4]; 80.8% (inactive) in assay [5]; 91% in assay [6] (setting [9]); 80.8% in assay [6] (setting [10]). The Her2 level in assay [2] was 68% (inactive). Moreover, the differential viability (reversal) in assay [6] (H69AR cells + 2 uM doxorubicin) was -10.2% (inactive). Also, the inhibition was -1.32% (inactive) in assay [7] and -2.42% (inactive) in assay [8].

With `COc1cccc(OCC(O)CN2CCN(CCO)CC2)c1` (stereo not given), the viability in assay [1] is 92.5%; in assay [3] it was 92.5% (inactive); in assay [4], 101% (inactive); in assay [5], 93.2% (inactive); in assay [6] (setting [9]), 91.6%; in assay [6] (setting [10]) it was 93.2%. The Her2 level in assay [2] was 96% (inactive). In assay [6] (H69AR cells + 2 uM doxorubicin), the differential viability (reversal) is 1.65% (inactive). The inhibition was 1.18% (inactive) in assay [7] and 6.39% (inactive) in assay [8].
